Screens deposited in PubChem by Broad Institute.
Hits are enriched below; roughly 1.4% of the tested compounds scored in any of these assays.
Vif imaging: blocks HIV Vif function; HEK293T cells, Vif self-association by quenched fluorescence, imaging, 24 h; inhibition, % at 7.49 µM; actives 0.35% (n = 340,000); AID 602346; in the data active means inhibition above about 50%, passing the limit was not always enough
PvdQ acylase: blocks Pseudomonas aeruginosa PvdQ acylase activity. purified PvdQ acylase, fluorescence plate reader. inhibition, % at 10 µM. actives 0.063% (n = 340,000). AID 488965; in the data active means inhibition above about 30%, passing the limit was not always enough;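 further: 0% = vehicle neutral wells and 100% = reference inhibitor wells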
CAL PDZ FP-1: blocks peptide binding to human CAL PDZ domain. actives 0.02% (n = 330,000). purified CAL PDZ, TMR-peptide fluorescence polarization, 1 h. inhibition, % at 20 µM. AID 504414. Q9HD26;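 active means highest replicate inhibition of at least 40%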;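 further: plate controls were DMSO neutral control wells for no effect and unlabeled competitor peptide control wells for full effect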
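Assay system – tagged CAL PDZ protein CerCALP, purified · Timing – 1 h at RT · Compound – single point, 20 µM · Measured by – fluorescence polarization from S- and P-plane intensities, G-factor corrected · Evaluation – inhibition from polarization loss · Probe or stimulus – TMR reporter peptide T*-PRC34 · Buffer or medium – pH 7.4 phosphate-saline buffer, reducing agent, detergent, IgG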
CDK5 p35 inh: CDK5/p35 (human) kinase inhibition; AID 488839; Q00535+Q15078; Recombinant CDK5/p35, ADP-Glo luminescence, 60 min; inhibition, % at 10 µM; actives 0.01% (n = 330,000);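 active means highest replicate inhibition of at least 50% and at least 75% of replicates reaching 50%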;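 further: plate controls were DMSO neutral control for no effect and GW8510 at 10 µM for full effect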
Target sequence (Q00535 whole entry, looked up): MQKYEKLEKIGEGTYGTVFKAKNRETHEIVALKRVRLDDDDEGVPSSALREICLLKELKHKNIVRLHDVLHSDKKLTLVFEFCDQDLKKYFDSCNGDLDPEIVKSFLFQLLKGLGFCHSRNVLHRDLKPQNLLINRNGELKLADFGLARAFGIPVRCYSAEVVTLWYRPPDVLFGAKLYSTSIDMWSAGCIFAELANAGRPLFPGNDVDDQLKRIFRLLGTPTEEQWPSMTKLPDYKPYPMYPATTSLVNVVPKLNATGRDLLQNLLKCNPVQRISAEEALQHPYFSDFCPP
Target sequence (Q15078 whole entry, looked up): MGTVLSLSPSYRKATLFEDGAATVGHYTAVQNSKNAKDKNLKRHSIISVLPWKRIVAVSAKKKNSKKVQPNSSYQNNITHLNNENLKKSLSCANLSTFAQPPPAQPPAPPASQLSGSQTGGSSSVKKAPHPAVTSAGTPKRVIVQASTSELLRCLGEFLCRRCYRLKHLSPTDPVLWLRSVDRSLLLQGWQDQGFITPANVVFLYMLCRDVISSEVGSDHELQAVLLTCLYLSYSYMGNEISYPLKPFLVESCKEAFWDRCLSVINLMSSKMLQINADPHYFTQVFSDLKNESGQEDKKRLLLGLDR
Glyco luc inh: blocks N-linked glycosylation in D54 reporter cells. D54 ERlucT glycosylation luciferase reporter, 24 h; percent of 100 nM tunicamycin response. reporter increase, % at 12.5 µM. actives 0.23% (n = 360,000);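 active means mean luciferase reporter signal, scaled so untreated is 0 and the glycosylation-blocking control 100, at or above a set limit in every replicate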;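 further: luciferase carries N-glycosylation sites so blocking glycosylation raises the light; 0% = median of neutral control wells and 100% = median of 100 nM tunicamycin wells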
CAL PDZ FP-2: inhibitors of human CAL PDZ peptide binding; Q9HD26; purified CAL PDZ, TMR-peptide fluorescence polarization, 1 h; inhibition, % at 24.9 µM; actives 0.92% (n = 300,000); AID 602252;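 active means mean inhibition of at least 30% with at least half of replicates also reaching 30%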;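 further: 0% = DMSO neutral control and 100% = excess unlabeled competitor peptide PRC23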
The depositor's hits bear a star; . = no result shown; + = active, no number.

SMILES	Vif imaging	PvdQ acylase	CAL PDZ FP-1	CDK5 p35 inh	Glyco luc inh	CAL PDZ FP-2
COc1ccc(NC(=O)c2ccc(CNS(=O)(=O)c3cccc(OC)c3)cc2)cc1	34.7	-15.6	-0.6	0.2	-1.1	37.6*
CCOC(=O)c1cc2c(=Cc3ccc(N(C)C)cc3)c3ccccc3n2[n+]1C	-10.6	7.8	5.5	5.8	40.2*	-8.9
N#Cc1cc2c(=O)n3ccccc3nc2n(-c2ccccc2Cl)c1=O	153.8*	-9.5	-2.0	0.1	10.6	.
O=C1/C(=C/c2ccc(N3CCCC3)cc2)NC(=S)N1C1CC1	54.4*	5.3	-3.0	3.7	0.8	-2.1
O=C(/C=C/c1ccccc1)NNC(=O)c1cccs1	0.0	-17.3	-2.2	0.0	3.4	-1.7
CC(C)C1CC(=O)NC(SCC(=O)Nc2ccc(Br)cc2)=C1C#N (stereo unspecified)	-7.3	-14.6	0.1	-1.9	-4.6	57.4*
O=C1CCCC2=C1C1(CCCC1)N=C(Nc1nc3ccccc3o1)N2	.	.	.	.	13.9	.
CC(=O)Nc1ccc(Nc2nc(-c3sc(NC(C)=O)nc3C)cs2)cc1	-3.0	4.9	1.1	1.2	-2.1	0.2
CCCn1nc(C(=O)N(C)CC(=O)Nc2ccc(OCC)c(OCC)c2)c2ccccc2c1=O	3.2	2.1	-0.2	-0.3	0.9	-5.0
CC(C)=C1C(=O)NN(c2ccc(C)c(Cl)c2)C1=O	.	6.5	0.2	-5.2	1.5	-4.6
COc1ccccc1-n1cc(-c2ccccc2)[nH]c1=S	-11.6	-22.1	-1.5	2.2	3.5	-3.8
CC1CN(C(=O)/C=C/c2ccc([N+](=O)[O-])s2)CC(C)O1 (stereo unspecified)	2.7	-4.2	0.0	-1.4	23.7	39.5*
CCn1c(CCNS(=O)(=O)c2ccccc2Br)nnc1SC	54.2*	-5.3	-2.7	-0.5	0.9	-0.3
COc1ccc(CC(=O)Nc2ccc(-c3noc(-c4cc(OC)c(OC)c(OC)c4)n3)cc2)cc1	+	-15.7	0.0	-0.4	0.8	.
Cc1cc([N+](=O)[O-])nn1CC(=O)N/N=C/c1ccccc1F	17.9	-14.6	-1.0	0.7	-0.5	44.1*
N#C/C(=C\Nc1ccc2cn[nH]c2c1)c1nc(-c2ccc(Cl)cc2)cs1	-3.9	-13.9	-0.8	0.6	-7.7	6.4
CCCCCCCCCCCCCCCCCCNc1ccn(C2OC(COP(=O)(O)OCC3OC(n4cc(F)c(=O)[nH]c4=O)CC3O)C(O)C2O)c(=O)n1 (stereo unspecified)	11.7	-11.1	-0.9	-4.0	34.9*	-1.3
O=C(OCC(=O)N1CCC(Cc2ccccc2)CC1)c1ccc(O)cc1	1.6	.	.	.	-1.6	.
C[C@@H]1CCCCO[C@@H](CN(C)S(=O)(=O)c2ccccc2)[C@@H](C)CN([C@H](C)CO)C(=O)c2cc(NS(=O)(=O)c3ccc(F)cc3)ccc2O1	.	.	.	.	-3.7	.
CCN(CC(=O)Nc1cc(Cl)ccc1C)CC(=O)NC1CC1	-6.5	.	.	.	2.4	.
O=C(NNC(=O)c1ccc(Cl)c(Cl)c1)c1cccnc1	-9.8	-9.8	91.7*	-1.8	0.1	-1.9
C=CC(=O)Nc1cccc(Nc2nc(N[C@H]3CC[C@H](N(C)C)CC3)nc3c2ncn3C(C)C)c1	0.1	3.0	3.1	83.2*	-13.6	-1.9
CSc1nc(-c2ccccc2)[nH]c(=S)c1C(C)=O	-3.5	-13.9	-1.0	3.5	0.6	-0.5
Cc1ccc(S(=O)(=O)NC(CC(C)C)C(=O)N2CCOCCOCCOCC2)cc1 (stereo unspecified)	3.2	7.1	-2.2	-0.9	-1.3	0.2
CC(=O)c1ccc(NC(=S)N(CCCN(C)C)Cc2ccccc2)cc1	-4.5	-15.6	0.4	1.5	-0.8	57.7*
SMILES	Vif imaging	PvdQ acylase	CAL PDZ FP-1	CDK5 p35 inh	Glyco luc inh	CAL PDZ FP-2
Cc1oc(-c2ccc(Cl)cc2)nc1CN1CCC(C(=O)NCc2cccnc2)CC1	86.6*	11.0	0.1	1.1	-0.6	-2.5
CCOC(=O)/C(C#N)=C/c1cc(C)n(-c2ccc(C)cc2)c1C	71.3*	6.6	0.5	0.4	-12.9	0.2
CN(C)S(=O)(=O)c1ccc(C(=O)OCC2CCCO2)cc1 (stereo unspecified)	-10.4	-10.1	0.1	0.2	3.8	-4.3
CNC(=O)c1cc2cc(OC)ccc2n1CCN(Cc1ccccc1)Cc1ccccc1	-1.2	-16.2	2.6	0.4	-0.7	0.1
CC(C)(C)c1ccc(NC(=O)CCNC(=O)c2ccco2)cc1	7.6	-18.0	-0.9	0.2	-0.2	-4.1
COc1ccccc1OCCC(=O)Nc1cccc(S(=O)(=O)N2CCOCC2)c1	2.6	-8.6	1.0	1.3	-1.1	-2.8
